Tests used:
Assay type in all cases: functional
Salmonella typhimurium [1] = experiment: Antimicrobial activity against Salmonella enterica subsp. enterica serovar Typhimurium ATCC 14028 assessed as growth inhibition rate at 0.05 mg/l after 72 hr by spectrophotometry; settings: ATCC 14028, 72 h, read-out: GI
How it was run: (§1)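 Salmonella Typhimurium ATCC 14028 grown in nutrient broth at 30 °C, precultured 24 h, then subcultured 1:100 for 18 h before testing. Single volatile compounds (>95% pure) were added. OD was read every 24 h over 72 h in a Bioscreen C, with 10% Tween 80 as the comparison control.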

Bacillus cereus [2] = experiment: Antimicrobial activity against Bacillus cereus ATCC 11778 assessed as growth inhibition rate at 0.12 mg/l after 72 hr by spectrophotometry; settings: ATCC 11778, 72 h, read-out: GI
How it was run: (§2)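 Pure volatile compounds (purity >95%; one at 90%) were tested against B. cereus ATCC 11778. The strain was grown at 30 °C in nutrient broth for 24 h, then subcultured for 18 h. Optical density was read in a Bioscreen C every 24 h for 72 h, with 10% Tween 80 as the control.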

Bacillus cereus [3] = experiment: Antimicrobial activity against Bacillus cereus ATCC 11778 assessed as growth inhibition rate at 0.05 mg/l after 72 hr by spectrophotometry; settings: ATCC 11778, 72 h, read-out: GI; how it was run: as §2
Vibrio parahaemolyticus [4] = experiment: Antimicrobial activity against Vibrio parahaemolyticus ATCC 33844 assessed as growth inhibition rate at 0.12 mg/l after 72 hr by spectrophotometry; settings: ATCC 33844, 72 h, read-out: GI
Salmonella typhimurium [5] = experiment: Antimicrobial activity against Salmonella enterica subsp. enterica serovar Typhimurium ATCC 14028 assessed as growth inhibition rate at 0.025 mg/l after 72 hr by spectrophotometry; settings: ATCC 14028, 72 h, read-out: GI; how it was run: as §1
Listeria monocytogenes [6] = experiment: Antimicrobial activity against Listeria monocytogenes ATCC 19111 assessed as growth inhibition rate at 0.05 mg/l after 72 hr by spectrophotometry; settings: ATCC 19111, 72 h, read-out: GI
How it was run: (§3)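 L. monocytogenes was grown at 30 °C in tryptic soy broth, subcultured for 18 h, and exposed to pure volatile compounds (>95% purity). Growth was followed by Bioscreen C optical density every 24 h for 72 h against a 10% Tween 80 control.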

Listeria monocytogenes [7] = experiment: Antimicrobial activity against Listeria monocytogenes ATCC 19111 assessed as growth inhibition rate at 6.8 mg/l after 72 hr by spectrophotometry; settings: ATCC 19111, 72 h, read-out: GI; how it was run: as §3
Vibrio parahaemolyticus [8] = experiment: Antimicrobial activity against Vibrio parahaemolyticus ATCC 33844 assessed as growth inhibition rate at 6.8 mg/l after 72 hr by spectrophotometry; settings: ATCC 33844, 72 h, read-out: GI
How it was run: (§4)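 Vibrio parahaemolyticus ATCC 33844 grown at 37 °C in tryptic soy broth with 3% (w/v) NaCl, using an 18 h subculture of a 24 h culture. Pure compounds (>95% purity) were tested. Bioscreen C optical density was read every 24 h for 72 h against a 10% Tween 80 control.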

Salmonella typhimurium [9] = experiment: Antimicrobial activity against Salmonella enterica subsp. enterica serovar Typhimurium ATCC 14028 assessed as growth inhibition rate at 0.12 mg/l after 72 hr by spectrophotometry; settings: ATCC 14028, 72 h, read-out: GI; how it was run: as §1
Escherichia coli [10] = experiment: Antimicrobial activity against Escherichia coli O157:H7 ATCC 43894 assessed as growth inhibition rate at 0.05 mg/l after 72 hr by spectrophotometry; settings: O157:H7 ATCC 43894, 72 h, read-out: GI
Escherichia coli [11] = experiment: Antimicrobial activity against Escherichia coli O157:H7 ATCC 43894 assessed as growth inhibition rate at 0.025 mg/l after 72 hr by spectrophotometry; settings: O157:H7 ATCC 43894, 72 h, read-out: GI
Staphylococcus aureus [12] = experiment: Antimicrobial activity against Staphylococcus aureus ATCC 25923 assessed as growth inhibition rate at 6.8 mg/l after 72 hr by spectrophotometry; settings: ATCC 25923, 72 h, read-out: GI
How it was run: (§5)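 Staphylococcus aureus ATCC 25923 grown at 37 °C in tryptic soy broth, using an 18 h subculture of a 24 h culture. Individual leaf-volatile compounds (>95% purity) were tested. Bioscreen C optical density was recorded every 24 h for 72 h and compared with a 10% Tween 80 control.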

Escherichia coli [13] = experiment: Antimicrobial activity against Escherichia coli O157:H7 ATCC 43894 assessed as growth inhibition rate at 3.4 mg/l after 72 hr by spectrophotometry; settings: O157:H7 ATCC 43894, 72 h, read-out: GI
Bacillus cereus [14] = experiment: Antimicrobial activity against Bacillus cereus ATCC 11778 assessed as growth inhibition rate at 3.4 mg/l after 72 hr by spectrophotometry; settings: ATCC 11778, 72 h, read-out: GI; how it was run: as §2
Bacillus cereus [15] = experiment: Antimicrobial activity against Bacillus cereus ATCC 11778 assessed as growth inhibition rate at 6.8 mg/l after 72 hr by spectrophotometry; settings: ATCC 11778, 72 h, read-out: GI; how it was run: as §2
Listeria monocytogenes [16] = experiment: Antimicrobial activity against Listeria monocytogenes ATCC 19111 assessed as growth inhibition rate at 0.025 mg/l after 72 hr by spectrophotometry; settings: ATCC 19111, 72 h, read-out: GI; how it was run: as §3
Escherichia coli [17] = experiment: Antimicrobial activity against Escherichia coli O157:H7 ATCC 43894 assessed as growth inhibition rate at 0.68 mg/l after 72 hr by spectrophotometry; settings: O157:H7 ATCC 43894, 72 h, read-out: GI
Staphylococcus aureus [18] = experiment: Antimicrobial activity against Staphylococcus aureus ATCC 25923 assessed as growth inhibition rate at 0.025 mg/l after 72 hr by spectrophotometry; settings: ATCC 25923, 72 h, read-out: GI
Staphylococcus aureus [19] = experiment: Antimicrobial activity against Staphylococcus aureus ATCC 25923 assessed as growth inhibition rate at 0.12 mg/l after 72 hr by spectrophotometry; settings: ATCC 25923, 72 h, read-out: GI
Staphylococcus aureus [20] = experiment: Antimicrobial activity against Staphylococcus aureus ATCC 25923 assessed as growth inhibition rate at 0.05 mg/l after 72 hr by spectrophotometry; settings: ATCC 25923, 72 h, read-out: GI
Salmonella typhimurium [21] = experiment: Antimicrobial activity against Salmonella enterica subsp. enterica serovar Typhimurium ATCC 14028 assessed as growth inhibition rate at 6.8 mg/l after 72 hr by spectrophotometry; settings: ATCC 14028, 72 h, read-out: GI; how it was run: as §1
Salmonella typhimurium [22] = experiment: Antimicrobial activity against Salmonella enterica subsp. enterica serovar Typhimurium ATCC 14028 assessed as growth inhibition rate at 3.4 mg/l after 72 hr by spectrophotometry; settings: ATCC 14028, 72 h, read-out: GI; how it was run: as §1
Escherichia coli [23] = experiment: Antimicrobial activity against Escherichia coli O157:H7 ATCC 43894 assessed as growth inhibition rate at 0.12 mg/l after 72 hr by spectrophotometry; settings: O157:H7 ATCC 43894, 72 h, read-out: GI
Salmonella typhimurium [24] = experiment: Antimicrobial activity against Salmonella enterica subsp. enterica serovar Typhimurium ATCC 14028 assessed as growth inhibition rate at 0.68 mg/l after 72 hr by spectrophotometry; settings: ATCC 14028, 72 h, read-out: GI; how it was run: as §1
Vibrio parahaemolyticus [25] = experiment: Antimicrobial activity against Vibrio parahaemolyticus ATCC 33844 assessed as growth inhibition rate at 0.05 mg/l after 72 hr by spectrophotometry; settings: ATCC 33844, 72 h, read-out: GI
Vibrio parahaemolyticus [26] = experiment: Antimicrobial activity against Vibrio parahaemolyticus ATCC 33844 assessed as growth inhibition rate at 3.4 mg/l after 72 hr by spectrophotometry; settings: ATCC 33844, 72 h, read-out: GI; how it was run: as §4
Listeria monocytogenes [27] = experiment: Antimicrobial activity against Listeria monocytogenes ATCC 19111 assessed as growth inhibition rate at 3.4 mg/l after 72 hr by spectrophotometry; settings: ATCC 19111, 72 h, read-out: GI; how it was run: as §3
Vibrio parahaemolyticus [28] = experiment: Antimicrobial activity against Vibrio parahaemolyticus ATCC 33844 assessed as growth inhibition rate at 0.68 mg/l after 72 hr by spectrophotometry; settings: ATCC 33844, 72 h, read-out: GI; how it was run: as §4
Listeria monocytogenes [29] = experiment: Antimicrobial activity against Listeria monocytogenes ATCC 19111 assessed as growth inhibition rate at 0.68 mg/l after 72 hr by spectrophotometry; settings: ATCC 19111, 72 h, read-out: GI; how it was run: as §3
Escherichia coli [30] = experiment: Antimicrobial activity against Escherichia coli O157:H7 ATCC 43894 assessed as growth inhibition rate at 6.8 mg/l after 72 hr by spectrophotometry; settings: O157:H7 ATCC 43894, 72 h, read-out: GI
Staphylococcus aureus [31] = experiment: Antimicrobial activity against Staphylococcus aureus ATCC 25923 assessed as growth inhibition rate at 0.68 mg/l after 72 hr by spectrophotometry; settings: ATCC 25923, 72 h, read-out: GI; how it was run: as §5
Staphylococcus aureus [32] = experiment: Antimicrobial activity against Staphylococcus aureus ATCC 25923 assessed as growth inhibition rate at 3.4 mg/l after 72 hr by spectrophotometry; settings: ATCC 25923, 72 h, read-out: GI; how it was run: as §5
Bacillus cereus [33] = experiment: Antimicrobial activity against Bacillus cereus ATCC 11778 assessed as growth inhibition rate at 0.68 mg/l after 72 hr by spectrophotometry; settings: ATCC 11778, 72 h, read-out: GI; how it was run: as §2
Bacillus cereus [34] = experiment: Antimicrobial activity against Bacillus cereus ATCC 11778 assessed as growth inhibition rate at 0.025 mg/l after 72 hr by spectrophotometry; settings: ATCC 11778, 72 h, read-out: GI; how it was run: as §2
Listeria monocytogenes [35] = experiment: Antimicrobial activity against Listeria monocytogenes ATCC 19111 assessed as growth inhibition rate at 0.12 mg/l after 72 hr by spectrophotometry; settings: ATCC 19111, 72 h, read-out: GI; how it was run: as §3
Vibrio parahaemolyticus [36] = experiment: Antimicrobial activity against Vibrio parahaemolyticus ATCC 33844 assessed as growth inhibition rate at 0.025 mg/l after 72 hr by spectrophotometry; settings: ATCC 33844, 72 h, read-out: GI

`C/C=C/C=C/C=O` [2,4-HEXADIENAL] showed an inhibition of growth at 0.05 µg/mL (Salmonella typhimurium [1]) of 12.9%, an inhibition of growth at 0.12 µg/mL (Bacillus cereus [2]) of 10.8% and an inhibition of growth at 0.05 µg/mL (Bacillus cereus [3]) of 9.5%. It also gave an inhibition of growth at 0.12 µg/mL (Vibrio parahaemolyticus [4]) of 10.4%, an inhibition of growth at 0.025 µg/mL (Salmonella typhimurium [5]) of 13.2% and an inhibition of growth at 0.05 µg/mL (Listeria monocytogenes [6]) of 3.9%. For the same compound, the inhibition of growth at 6.8 µg/mL (Listeria monocytogenes [7]) was 41.4%, the inhibition of growth at 6.8 µg/mL (Vibrio parahaemolyticus [8]) was 99.1% and the inhibition of growth at 0.12 µg/mL (Salmonella typhimurium [9]) was 12.2%. For the same compound, the inhibition of growth at 0.05 µg/mL (Escherichia coli [10]) was 0.5%, the inhibition of growth at 0.025 µg/mL (Escherichia coli [11]) was 0.3% and the inhibition of growth at 6.8 µg/mL (Staphylococcus aureus [12]) was 90.9%. The inhibition of growth at 3.4 µg/mL (Escherichia coli [13]) was 12.7%, the inhibition of growth at 3.4 µg/mL (Bacillus cereus [14]) was 67.3% and the inhibition of growth at 6.8 µg/mL (Bacillus cereus [15]) was 100%. For the same compound, the inhibition of growth at 0.025 µg/mL (Listeria monocytogenes [16]) was 3.9%, the inhibition of growth at 0.68 µg/mL (Escherichia coli [17]) was 1.9% and the inhibition of growth at 0.025 µg/mL (Staphylococcus aureus [18]) was 7.8%. For the same compound, the inhibition of growth at 0.12 µg/mL (Staphylococcus aureus [19]) was 6.9%, the inhibition of growth at 0.05 µg/mL (Staphylococcus aureus [20]) was 5.3% and the inhibition of growth at 6.8 µg/mL (Salmonella typhimurium [21]) was 80.6%. For the same compound, the inhibition of growth at 3.4 µg/mL (Salmonella typhimurium [22]) was 45.1%, the inhibition of growth at 0.12 µg/mL (Escherichia coli [23]) was 2.1% and the inhibition of growth at 0.68 µg/mL (Salmonella typhimurium [24]) was 18.4%. For the same compound, the inhibition of growth at 0.05 µg/mL (Vibrio parahaemolyticus [25]) was 5.8%, the inhibition of growth at 3.4 µg/mL (Vibrio parahaemolyticus [26]) was 98.9% and the inhibition of growth at 3.4 µg/mL (Listeria monocytogenes [27]) was 32.4%. The inhibition of growth at 0.68 µg/mL (Vibrio parahaemolyticus [28]) was 20.3%, the inhibition of growth at 0.68 µg/mL (Listeria monocytogenes [29]) was 9.2% and the inhibition of growth at 6.8 µg/mL (Escherichia coli [30]) was 20.2%. The inhibition of growth at 0.68 µg/mL (Staphylococcus aureus [31]) was 8.8%, the inhibition of growth at 3.4 µg/mL (Staphylococcus aureus [32]) was 89.4% and the inhibition of growth at 0.68 µg/mL (Bacillus cereus [33]) was 45.3%. It also gave an inhibition of growth at 0.025 µg/mL (Bacillus cereus [34]) of 10.3%, an inhibition of growth at 0.12 µg/mL (Listeria monocytogenes [35]) of 7.5% and an inhibition of growth at 0.025 µg/mL (Vibrio parahaemolyticus [36]) of 6.2%.

— ChEMBL document CHEMBL3046951, “Volatile constituents from the leaves of Callicarpa japonica Thunb. and their antibacterial activities” (2004)
